Measurements taken from ChEMBL document CHEMBL4808178 (J Med Chem, 2021).
Active and inactive are the calls of the source. No cut-off for these calls is given here.

Assays:
[1] = AUC(0 to t) in Sprague-Dawley rat at 25 mg/kg, po measured up to 48 hrs by LC-MS/MS analysis; format: ADME, organism-based; set-up: route oral, dose 25 mg/kg, time <=48; conditions: in vivo
How it was run: (§1)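 Overnight-fasted male SD rats (about 250−270 g), three per group, single oral 25 mg/kg; test compound suspended in 5% CMC-Na, control as sodium salt in phosphate buffer. Blood sampled 0.25–48 h, plasma by centrifugation, stored −40 °C, quantified by LC−MS/MS against plasma standard curve (3–3000 ng/mL) with internal standard; model-fitted PK parameters.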

[2] = target: T1, Aldehyde dehydrogenase 1A1 (Homo sapiens) (UniProt P00352); test: Inhibition of ALDH1A1 in human HCT116 cells at 5 uM after 24 hrs by aldefluor staining based fluorescence analysis; format: cell-based; conditions: HCT-116
T1 sequence (whole entry): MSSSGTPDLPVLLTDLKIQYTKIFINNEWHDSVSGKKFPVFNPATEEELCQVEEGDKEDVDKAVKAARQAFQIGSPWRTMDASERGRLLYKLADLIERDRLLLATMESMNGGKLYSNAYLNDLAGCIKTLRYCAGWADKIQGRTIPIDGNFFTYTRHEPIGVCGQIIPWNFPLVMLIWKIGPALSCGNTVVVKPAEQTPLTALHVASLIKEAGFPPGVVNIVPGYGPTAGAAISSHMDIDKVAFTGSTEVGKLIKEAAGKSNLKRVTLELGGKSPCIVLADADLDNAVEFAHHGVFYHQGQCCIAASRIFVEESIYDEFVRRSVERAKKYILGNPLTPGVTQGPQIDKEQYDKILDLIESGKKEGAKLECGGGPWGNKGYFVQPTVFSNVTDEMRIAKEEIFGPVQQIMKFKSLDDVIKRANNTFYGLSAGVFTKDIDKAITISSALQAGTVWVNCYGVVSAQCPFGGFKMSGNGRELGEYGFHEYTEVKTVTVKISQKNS
How it was run: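 HCT-116 cells, 2 × 10⁵/well, grown overnight at 37 °C, 5% CO₂, then treated 24 h (vehicle DMSO). Aldefluor staining read in FITC channel by FACS for proportion of ALDH⁺ cells; DEAB-pretreated cells set baseline fluorescence.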

[3] = system: HT-29; test: Cytotoxicity against human HT-29 cells assessed as reduction in cell viability incubated for 72 hrs by MTT assay; format: functional, cell-based; conditions: HT-29, 72 h
[4] = system: MCF7; test: Cytotoxicity against human MCF7 cells assessed as reduction in cell viability incubated for 72 hrs by MTT assay; format: functional, cell-based; conditions: MCF7, 72 h
How it was run: (§2)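 About 5 × 10³ cells/well, seeded overnight at 37 °C, 5% CO₂, in DMEM or RPMI-1640 with 10% FBS and antibiotics. DMSO-dissolved compounds diluted in medium, exposure 72 h.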

[5] = Cmax in Sprague-Dawley rat at 25 mg/kg, po measured up to 48 hrs by LC-MS/MS analysis; format: ADME, organism-based; set-up: route oral, dose 25 mg/kg, time <=48; conditions: in vivo; how it was run: as §1
[6] = system: HCT-116; test: Inhibition of cell stemness in human HCT116 cells assessed as inhibition of CD44+/CD133+ expression at 20 uM after 24 hrs by flow cytometry analysis; format: functional
How it was run: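 ALDH⁺ HCT-116 subpopulation sorted by flow cytometry; 2 × 10⁵ cells/well seeded overnight at 37 °C, 5% CO₂; treated 20 μM for 24 h (vehicle DMSO); stained with PE anti-CD133 and FITC anti-CD44 30 min; CD44⁺/CD133⁺ read by flow cytometry.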

[7] = Half life in Sprague-Dawley rat at 25 mg/kg, po measured up to 48 hrs by LC-MS/MS analysis; format: ADME, organism-based; conditions: in vivo; how it was run: as §1
[8] = system: HCT-116; test: Cytotoxicity against human HCT-116 cells assessed as reduction in cell viability incubated for 72 hrs by MTT assay; format: functional, cell-based; conditions: HCT-116, 72 h; how it was run: as §2
[9] = AUC(0 to infinity) in Sprague-Dawley rat at 25 mg/kg, po measured up to 48 hrs by LC-MS/MS analysis; format: ADME, organism-based; set-up: route oral, dose 25 mg/kg, time <=48; conditions: in vivo; how it was run: as §1
[10] = system: PC-3; test: Cytotoxicity against human PC3 cells assessed as reduction in cell viability incubated for 72 hrs by MTT assay; format: functional, cell-based; conditions: PC-3, 72 h; how it was run: as §2
[11] = system: HCT-116; test: Induction of cell cycle arrest in human HCT116 cells assessed as accumulation at G2/M phase at 20 uM after 24 hrs by propidium iodide-staining based flow cytometry (reference value: 14.67%); format: functional
[12] = system: HCT-116; test: Induction of apoptosis in human HCT116 cells assessed as necrotic cells at 5 uM after 24 hrs by annexin V-FITC/propidium iodide staining based flow cytometry (reference value: 5.6%); format: functional
[13] = MRT(0 to t) in Sprague-Dawley rat at 25 mg/kg, po measured up to 48 hrs by LC-MS/MS analysis; format: ADME, organism-based; conditions: in vivo
How it was run: (§3)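 Overnight-fasted male SD rats (250−270 g, n = 3/group), single oral 25 mg/kg in 5% CMC-Na (reference sodium salt in phosphate buffer); plasma at 0.25–48 h (12 timepoints), stored −40 °C; LC−MS/MS with internal-standard calibration 3–3000 ng/mL; parameters fitted by model.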

[14] = system: HCT-116; test: Induction of apoptosis in human HCT116 cells assessed as late apoptotic cells at 5 uM after 24 hrs by annexin V-FITC/propidium iodide staining based flow cytometry (reference value: 5.1%); format: functional
[15] = system: T-24; test: Cytotoxicity against human T24 cells assessed as reduction in cell viability incubated for 72 hrs by MTT assay; format: functional, cell-based; conditions: T-24, 72 h; how it was run: as §2
[16] = system: L02; test: Cytotoxicity against human L02 cells assessed as reduction in cell viability incubated for 72 hrs by MTT assay; format: cell-based; conditions: L02, 72 h; how it was run: as §2
[17] = Clearance in Sprague-Dawley rat at 25 mg/kg, po measured up to 48 hrs by LC-MS/MS analysis; format: ADME, organism-based; conditions: in vivo; how it was run: as §1
[18] = Volume of distribution in Sprague-Dawley rat at 25 mg/kg, po measured up to 48 hrs by LC-MS/MS analysis; format: ADME, organism-based; conditions: in vivo; how it was run: as §3
[19] = system: HCT-116; test: Induction of cell cycle arrest in human HCT116 cells assessed as accumulation at G0/G1 phase at 20 uM after 24 hrs by propidium iodide-staining based flow cytometry (reference value: 48.89%); format: functional
[20] = Tmax in Sprague-Dawley rat at 25 mg/kg, po measured up to 48 hrs by LC-MS/MS analysis; format: ADME, organism-based; conditions: in vivo; how it was run: as §3
[21] = system: HCT-116; test: Inhibition of cell stemness in human HCT116 cells assessed as morphological alterations at 5 uM after 10 days by microscopic analysis; format: functional, cell-based; conditions: time 10.0 day
How it was run: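 Sorted ALDH⁺ HCT-116 cells, 800/well, in serum-free DMEM with B27 (1:50), EGF 20 ng/mL, β-FGF 10 ng/mL; co-incubated with compound (5 μM) or DMSO vehicle for 10 days; sphere number, diameter and morphology scored from microscopy images; mean ± SD, n = 3.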

[22] = system: HCT-116; test: Induction of apoptosis in human HCT116 cells assessed as early apoptotic cells at 5 uM after 24 hrs by annexin V-FITC/propidium iodide staining based flow cytometry (reference value: 1%); format: functional
[23] = MRT(0 to infinity) in Sprague-Dawley rat at 25 mg/kg, po measured up to 48 hrs by LC-MS/MS analysis; format: ADME, organism-based; conditions: in vivo; how it was run: as §3
[24] = system: HCT-116; test: Antitumor activity against human HCT116 cells xenografted in BALB/c athymic nude mouse assessed as tumor growth inhibition at 60 mg/kg, po administered twice daily for 4 weeks and measured every 3 days; format: functional; conditions: HCT-116, po, 672 h, read-out: TGI
How it was run: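 Male BALB/c athymic nude mice, 5 weeks old, 16−18 g, given 0.2 mL of 5 × 10⁷ cells/mL HCT-116 in right armpit. At about 100 mm³, randomized to groups of five; intragastric dosing twice daily for 4 weeks. Tumor volume and body weight every 3 days; tumors weighed after sacrifice; organs HE-stained.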

[25] = system: HCT-116; test: Induction of cell cycle arrest in human HCT116 cells assessed as accumulation at S phase at 20 uM after 24 hrs by propidium iodide-staining based flow cytometry (reference value: 36.43%); format: functional
[26] = system: HCT-116; test: Induction of apoptosis in human HCT116 cells assessed as viable cells at 5 uM after 24 hrs by annexin V-FITC/propidium iodide staining based flow cytometry (reference value: 88.3%); format: functional; conditions: read-out: Activity

AUC(0-t) at 48 h [1]: 38900 ng·h/mL
inhibition [2]: 61%
Cmax [5]: 6790 ng/mL
half-life [7]: 5.82 h
AUC(0-inf) [9]: 40000 ng·h/mL
MRT last at 48 h [13]: 6.45 h
CL/F [17]: 10.5 mL/min/kg
Vd [18]: 2.39 L/kg
Tmax [20]: 2 h
MRT inf [23]: 6.52 h
Structure (SMILES): O=C(O)c1ccc2c(c1)nc(Nc1cccc(Cl)c1)c1ccncc12 [SILMITASERTIB]
IC50 [3]: 16 µM
IC50 [4]: 15.3 µM
inhibition at 20 µM [6]: 58%
IC50 [8]: 13.2 µM
IC50 [10]: 12.8 µM
Activity [11]: 11.21%
Activity [12]: 4.2%
Activity [14]: 8.3%
IC50 [15]: 12.9 µM
IC50 [16]: 23 µM
Activity [19]: 62.48%
inhibition [21]: Active
Activity [22]: 6.8%
inhibition in vivo at 60 mg/kg [24]: 15%
Activity [25]: 26.31%
viability at 5 µM [26]: 80.7%
